As usually defined, the IC50 is the concentration that inhibits the measured activity by half.

Type in all cases: functional, cell-based
In assay [1] the test system is Jurkat. As to the kind of experiment: Cytotoxicity against human Jurkat T cells overexpressing Bcl2 after 20 hrs by WST1 assay. Put shortly: (§1)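 WST-1 cell viability read-out after 2.5, 20 and 72 h exposure; compounds tested over 0.5 to 80 µM. Cells: CD4+ Jurkat T-cells (ATCC TIB-152), Bcl-2-transfected Jurkat, and HL-60 (ATCC CCL-240). Maximal standard deviation 10% (absolute).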
(In general: Formazan colour is commonly taken as a measure of viable cells.)

The subject of assay [2] is Jurkat. As to the kind of experiment: Cytotoxicity against human Jurkat T cells after 20 hrs by WST1 assay. The gist of the method: as §1
Assay [3] deals with HL-60. As to the kind of experiment: Cytotoxicity against human HL60 after 20 hrs by WST1 assay. To be noted: HL-60, 20 h. The gist of the method:
as §1

The subject of assay [4] is HL-60. As to the kind of experiment: Induction of apoptosis in human HL60 cells by FACS. Put shortly:
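HL-60 cells (10^6 per sample) exposed 24 h, washed in cold PBS with 1% bovine calf serum and spun at 200g, 4 °C. Staining with annexin V-FITC (2 µg/mL) in HEPES binding buffer, pH 7.4, 10 min on ice in the dark, then 1 µg PI per tube. Flow cytometry within 20 min; annexin V-FITC-positive cells in the gated population scored apoptotic. Taxol 500 nM positive control, untreated negative control.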
In general terms: A flow cytometer gives signals particle by particle.

For the compound `CC#CC#C/C=C1\C=C[C@@]2(CC=CO2)O1`, the IC50 stood at 8.4 µM in the assay with Jurkat [1], 4.7 µM with Jurkat [2] and 6.1 µM in the assay on HL-60 [3].

For the compound `CC#CC#C/C=C1\C=C[C@@]2(CCCO2)O1`, the figures for the IC50 in the assay on Jurkat [1], in the assay on Jurkat [2] and in the assay with HL-60 [3] were 14.1 µM, 11.2 µM and 16.2 µM, respectively.

Take `CC#CC#C/C=C1/C=C[C@@]2(CC=CO2)O1`: the IC50 in the assay with Jurkat [1] amounted to 7.2 µM; in the assay with Jurkat [2] it was 3.8 µM; in the assay on HL-60 [3] it was 5.6 µM.

Take `CC#CC#C/C=C1/C=CC2(CCC(OC)O2)O1` (racemic) [FLOSCULIN C]: the IC50 with Jurkat [1] was 16.9 µM; with Jurkat [2], 10.8 µM; in the assay with HL-60 [3], 16.7 µM.

Take `CC#CC#C/C=C1\C=C[C@]2(OC=CC2OC(C)=O)O1` (stereo partly drawn): the Activity result in the assay with HL-60 [4] was “Dose-dependent effect”. Also, the IC50 in the assay with Jurkat [1] amounted to 6.9 µM; with Jurkat [2], 6.4 µM; in the assay on HL-60 [3] it was 4 µM.

On to `CC#CC#C/C=C1/C=C[C@]2(OC=CC2OC(C)=O)O1` (stereo partly drawn), for which the Activity result in the assay on HL-60 [4] is “Dose-dependent effect”. Further, the IC50 in the assay with Jurkat [1] turned out to be 5.2 µM; with Jurkat [2] it was 4.1 µM; with HL-60 [3] it was 4.2 µM.

For the compound `C=C1C(=O)O[C@@H]2C[C@@H](C)[C@@H]3C=CC(=O)[C@@]3(C)[C@@H](O)[C@H]12` [HELENALIN], the IC50 in the assay on Jurkat [2] worked out at 0.46 µM; in the assay on HL-60 [3], 0.7 µM.

For `CC#CC#C/C=C1/O[C@@]2(OC=C[C@H]2OC(C)=O)[C@@H](O)[C@@H]1Cl` [FLOSCULIN A], the IC50 with Jurkat [1] stood at 19.1 µM; in the assay on Jurkat [2] it was 13.2 µM; in the assay on HL-60 [3], 18.9 µM.

Turning to `CC#CC#C/C=C1\C=CC2(CCC(OC)O2)O1` (racemic) [FLOSCULIN B], the IC50 in the assay with Jurkat [1] worked out at 19.2 µM; in the assay with Jurkat [2] it was 15.2 µM; in the assay on HL-60 [3] it was 18.3 µM.

Source of the values: ChEMBL document CHEMBL1157263, “Cytotoxic diacetylenic spiroketal enol ethers from Plagius flosculosus” (J Nat Prod, 2006).
